Experiments:
Cathepsin S [1] = biological target: T1, Cathepsin S (Mus musculus, UniProt O70370); experiment: Inhibitory activity against mouse cathepsin S
[2] = Partition co-efficient, logP of the compound; assay type: physicochemical; details: octanol/water
[3] = Dissociation constant, pKa of the compound; assay type: physicochemical
A20 = experiment: Effect of compound on antigen presentation in mouse A20 cells transfected with PC-specific mIgM by IL-2 secretion; assay type: functional, cell-based
Summary of the method: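 A20 cells transfected with PC-specific mIgM (1×10^5) preincubated with compound 60 min at 37 °C in RPMI 1640 with 10% FBS, glutamine and β-mercaptoethanol. DO.11.10 T cells (1×10^5) and PC-OVA antigen (30 μg/mL) added, then incubated overnight. IL-2 secreted into medium measured by ELISA. IC50 taken against DMSO as the no-inhibition control; at least duplicate experiments.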

Cathepsin S [4] = biological target: T1, Cathepsin S; experiment: Inhibitory activity against mouse cathepsin S in mouse splenocytes; assay type: cell-based
Summary of the method: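 Splenocytes from 8–10-week C57Bl/6 mouse spleens, red cells lysed in NH4Cl buffer, suspended at 2.5×10^7 cells/mL in RPMI/HEPES pH 7. Preincubated with compound 60 min at 37 °C, then iodinated probe BIL-DMK (1 nM) added for 20 min.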

Osteoclast = experiment: Effect of compound on degradation of collagen in osteoclast bone resorption assay; assay type: functional, cell-based; details: Oryctolagus cuniculus
Cathepsin B [5] = biological target: T2, Cathepsin B (Homo sapiens, UniProt P07858); experiment: Inhibitory activity against human cathepsin B
Cathepsin S [6] = biological target: T3, Cathepsin S (Homo sapiens, UniProt P25774); experiment: Inhibitory activity against human cathepsin S
T3 sequence (P25774 whole entry): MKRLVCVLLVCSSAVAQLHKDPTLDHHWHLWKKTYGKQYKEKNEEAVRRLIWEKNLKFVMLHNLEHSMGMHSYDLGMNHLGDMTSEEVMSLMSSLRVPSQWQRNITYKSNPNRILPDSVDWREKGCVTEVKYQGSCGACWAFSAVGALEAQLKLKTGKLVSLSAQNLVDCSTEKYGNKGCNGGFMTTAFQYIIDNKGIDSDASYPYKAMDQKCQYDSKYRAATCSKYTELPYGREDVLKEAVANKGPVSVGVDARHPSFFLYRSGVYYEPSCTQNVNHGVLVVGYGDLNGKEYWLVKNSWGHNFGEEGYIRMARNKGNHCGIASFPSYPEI

Cathepsin B [7] = biological target: T2, Cathepsin B; experiment: Inhibitory activity against human cathepsin B expressed in HepG2 cells; assay type: cell-based
Cathepsin K [8] = biological target: Cathepsin K (Homo sapiens, UniProt P43235); experiment: Inhibitory activity against humanized rabbit cathepsin K; parameters: species or system Oryctolagus cuniculus
Procathepsin L [9] = biological target: T4, Procathepsin L (Homo sapiens, UniProt P07711); experiment: Inhibitory activity against human cathepsin L expressed in HepG2 cells; assay type: cell-based
T4 sequence (P07711 whole entry): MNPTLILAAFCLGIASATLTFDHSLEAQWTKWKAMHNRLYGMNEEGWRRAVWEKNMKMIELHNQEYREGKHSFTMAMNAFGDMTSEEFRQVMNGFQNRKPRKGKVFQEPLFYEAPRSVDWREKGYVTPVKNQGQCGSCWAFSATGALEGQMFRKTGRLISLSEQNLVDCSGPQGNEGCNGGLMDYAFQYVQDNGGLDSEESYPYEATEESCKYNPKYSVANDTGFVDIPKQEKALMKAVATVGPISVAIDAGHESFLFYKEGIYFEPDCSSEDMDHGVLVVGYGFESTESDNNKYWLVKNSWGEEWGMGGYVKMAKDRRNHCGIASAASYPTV

Procathepsin L [10] = biological target: T4, Procathepsin L; experiment: Inhibitory activity against human cathepsin L
Cathepsin K [11] = biological target: T5, Cathepsin K (Oryctolagus cuniculus, UniProt P43236); experiment: Inhibitory activity against rabbit cathepsin K
T5 sequence (P43236 whole entry): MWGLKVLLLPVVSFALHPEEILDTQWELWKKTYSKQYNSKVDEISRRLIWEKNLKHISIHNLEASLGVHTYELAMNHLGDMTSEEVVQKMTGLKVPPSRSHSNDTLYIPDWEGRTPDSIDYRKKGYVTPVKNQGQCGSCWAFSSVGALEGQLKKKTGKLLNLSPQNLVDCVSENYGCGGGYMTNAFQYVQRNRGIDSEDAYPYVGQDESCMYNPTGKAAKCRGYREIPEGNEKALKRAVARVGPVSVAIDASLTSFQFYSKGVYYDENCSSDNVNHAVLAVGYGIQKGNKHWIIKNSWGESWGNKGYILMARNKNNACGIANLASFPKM

Cathepsin S [12] = biological target: T3, Cathepsin S; experiment: Inhibitory activity against human cathepsin S expressed in ramos cells; assay type: cell-based
Rattus norvegicus [13] = experiment: Volume of distribution in rat administered with 10 mg/kg, po; assay type: ADME, organism-based; parameters: dose 10 mg/kg, route oral; details: in vivo
Rattus norvegicus [14] = experiment: Plasma concentration in rat at 10 mg/kg, po; assay type: ADME, organism-based; parameters: dose 10 mg/kg, route oral; details: in vivo
Summary of the method: (§1)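 Rats dosed 10 mg/kg po or 5 mg/kg iv; tissues and plasma taken 2 h after dosing. Tissue weighed, homogenized in 2 volumes water, then 3 volumes acetonitrile with internal standard, homogenized again and centrifuged. Supernatant quantified by LC-MS/MS against a standard curve from spiked rat plasma.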

[15] = Volume of distribution in rat administered with 5 mg/kg, iv; assay type: ADME, organism-based; parameters: dose 5 mg/kg, route intravenous; details: in vivo, read-out: Vdss
Rattus norvegicus [16] = experiment: Plasma concentration in rat at 5 mg/kg, iv; assay type: ADME, organism-based; parameters: dose 5 mg/kg, route intravenous; details: in vivo; summary of the method: as §1

T1 sequence (O70370 whole entry): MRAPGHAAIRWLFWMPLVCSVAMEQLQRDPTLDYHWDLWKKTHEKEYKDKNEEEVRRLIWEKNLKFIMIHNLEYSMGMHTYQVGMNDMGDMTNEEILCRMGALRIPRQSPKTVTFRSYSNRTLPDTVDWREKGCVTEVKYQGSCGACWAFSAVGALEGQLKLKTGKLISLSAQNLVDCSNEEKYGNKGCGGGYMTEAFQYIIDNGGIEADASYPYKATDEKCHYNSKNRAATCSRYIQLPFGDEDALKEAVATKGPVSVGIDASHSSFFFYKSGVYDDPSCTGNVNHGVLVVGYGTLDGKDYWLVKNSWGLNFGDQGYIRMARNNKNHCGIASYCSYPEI

| Structure (SMILES) | IC50 (Cathepsin S [1]) | logP [2] | pKa [3] | IC50 (A20) | IC50 (Cathepsin S [4]) | IC50 (Osteoclast) | IC50 (Cathepsin B [5]) | IC50 (Cathepsin S [6]) | IC50 (Cathepsin B [7]) | IC50 (Cathepsin K [8]) | IC50 (Procathepsin L [9]) | IC50 (Procathepsin L [10]) | IC50 (Cathepsin K [11]) | IC50 (Cathepsin S [12]) | Vdss (Rattus norvegicus [13]) | concentration (Rattus norvegicus [14]) | Vd [15] | concentration (Rattus norvegicus [16]) |
| --- | --- | --- | --- | --- | --- | --- | --- | --- | --- | --- | --- | --- | --- | --- | --- | --- | --- | --- |
| CC(C)C[C@@H](C(=O)NCC#N)c1cccc(-c2ccc(N3CCNCC3)cc2)c1 | 34100 nM | 3.46 | 8.77 | 8600 nM | 740 nM | 149 nM | 86000 nM | 20000 nM | 4400 nM | 7.8 nM | 320 nM | 2600 nM | 33 nM | 1340 nM |  |  |  |  |
| CCCN1CCN(c2ccc(C(=O)NC3(C(=O)NCC#N)CCCCC3)cc2)CC1 [BALICATIB] | 6350 nM | 1.81 | 7.76 | 6180 nM | 480 nM |  | 4800 nM | 65000 nM | 61 nM |  | 48 nM | 503 nM |  | 2900 nM | 4.7 L/kg |  |  |  |
| N#CCNC(=O)C1(NC(=O)c2ccc(-c3csc(N4CCOCC4)n3)cc2)CCCCC1 | 8500 nM |  |  | > 100000 nM | 6700 nM | 41 nM | 4200 nM | 27000 nM | 2900 nM | 2.3 nM | > 10000 nM | 24000 nM | 9.5 nM | > 10000 nM |  |  |  |  |
| N#CCNC(=O)C1(NC(=O)c2ccc(N3CCOCC3)cc2)CCCCC1 | 4500 nM | 0.98 |  | > 100000 nM | 8500 nM | 580 nM | 15400 nM | 52000 nM | 4400 nM | 19 nM | > 10000 nM | 32000 nM | 72 nM | 4800 nM |  |  | 1.9 L/kg | 170 nM |
| N#CCNC(=O)[C@H](CC1CCCCC1)NC(=O)c1ccccc1 | 13 nM |  |  | 1220 nM | 40 nM |  | 19000 nM | 5.3 nM | 940 nM | 1030 nM | 230 nM | 55 nM |  | 10 nM |  |  |  |  |

Now from value to compound:

| IC50 (Cathepsin S [1]) | logP [2] | pKa [3] | IC50 (A20) | IC50 (Cathepsin S [4]) | IC50 (Osteoclast) | IC50 (Cathepsin B [5]) | IC50 (Cathepsin S [6]) | IC50 (Cathepsin B [7]) | IC50 (Cathepsin K [8]) | IC50 (Procathepsin L [9]) | IC50 (Procathepsin L [10]) | IC50 (Cathepsin K [11]) | IC50 (Cathepsin S [12]) | Vdss (Rattus norvegicus [13]) | concentration (Rattus norvegicus [14]) | Vd [15] | concentration (Rattus norvegicus [16]) | Structure (SMILES) |
| --- | --- | --- | --- | --- | --- | --- | --- | --- | --- | --- | --- | --- | --- | --- | --- | --- | --- | --- |
| 33000 nM | 2.9 | 6.84 | > 100000 nM | > 10000 nM |  |  |  |  |  |  |  |  |  |  |  |  |  | CN1CCN(c2nc(-c3ccc(C(=O)NC4(C(=O)NCC(F)(F)F)CCCCC4)cc3)cs2)CC1 |
| 5400 nM | 2.3 | 7.01 | 6200 nM | 318 nM |  | 1100 nM | 47000 nM | 17 nM | 0.25 nM | 340 nM | 6300 nM | 0.5 nM | 790 nM | 11 L/kg | 2400 nM |  |  | CN1CCN(c2nc(-c3ccc(C(=O)NC4(C(=O)NCC#N)CCCCC4)cc3)cs2)CC1 |
